Consider 24 molecules from ChEMBL document CHEMBL4732168, “Dihydroquinazolines enhance 20S proteasome activity and induce degradation of α-synuclein, an intrinsically disordered protein associated with neurodegeneration” (Bioorg Med Chem Lett, 2021).

Assay type in all cases: protein-complex assay
Assay [1] concerns the target T1, 20S proteasome (Homo sapiens) (UniProt P49721+P20618+P28074+P28062+P28065+P28072+P25786+P25787+P25788+P25789+P28066+P60900+O14818+Q8TAA3+P40306+A5LHX3+P49720+P28070+Q99436). The experiment in a line: Activation of human 20S proteosome assessed as increase in 7-amino-4-methylcoumarin release at 30 uM using mixture of chymotrypsin-like Suc-LLVY-AMC, trypsin-like Boc-LRR-AMC and caspase-like Z-LLE-AM fluorogenic peptides as substrates preincubated for 15 mins followed by substrate mixture addition and measured for 1 hr by fluorescence assay relative to control. As to conditions: filed as activator, time 75.0 min. Summed up:
(§1)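 Purified human 20S proteasome pre-incubated 15 min at 37°C with compound (3, 10 or 30 μM) or DMSO vehicle. Substrate mix then added: Suc-LLVY-AMC, Boc-LRR-AMC and Z-LLE-AMC, 13.3 μM each. AMC fluorescence followed over 1 h. Fold increase in activity calculated against untreated 20S.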

The target in assay [2] is T1, 20S proteasome (Homo sapiens). The assay is described as follows: Activation of human 20S proteosome assessed as fold increase in proteosome activity at 5.8 uM using caspase-like Z-LLE-AM fluorogenic peptide as substrate by fluorescence assay relative to control. As to conditions: filed as activator.
Assay [3] shares this target. The assay is described as follows: Activation of human 20S proteosome assessed as fold increase in proteosome activity at 2.5 uM using trypsin-like Boc-LRR-AMC fluorogenic peptide as substrate by fluorescence assay relative to control. As to conditions: filed as activator.
Assay [4] has the same target. The experiment in a line: Activation of human 20S proteosome assessed as concentration required to cause double the proteosome activity using chymotrypsin-like Suc-LLVY-AMC, trypsin-like Boc-LRR-AMC and caspase-like Z-LLE-AM fluorogenic peptides as substrates. Particulars: filed as activator. Summed up:
(§2)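 Human 20S proteasome activity measured by AMC fluorescence over time. Each fluorogenic substrate (CT-L Suc-LLVY-AMC, Tryp-L Boc-LRR-AMC, Casp-L Z-LLE-AMC) tested alone and as an equal-amount mixture. Six-point compound titration, 1.25–40 μM, run in triplicate. AC200, the concentration that doubles 20S activity, derived from the concentration-response curves.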

The target is the same in assay [5]. The assay is described as follows: Activation of human 20S proteosome assessed as fold increase in proteosome activity at 8.1 uM using chymotrypsin-like Suc-LLVY-AMC fluorogenic peptide as substrate by fluorescence assay relative to control. As to conditions: filed as activator.
For assay [6] the target is unchanged. The experiment in a line: Activation of human 20S proteosome assessed as concentration required to cause double the proteosome activity using caspase-like Z-LLE-AM fluorogenic peptide as substrate. As to conditions: filed as activator. The method, boiled down:
as §2

Assay [7] has the same target. The assay is described as follows: Activation of human 20S proteosome assessed as concentration required to cause double the proteosome activity using chymotrypsin-like Suc-LLVY-AMC fluorogenic peptide as substrate. As to conditions: filed as activator. The method, boiled down: as §2
Assay [8] shares this target. The experiment in a line: Activation of human 20S proteosome assessed as concentration required to cause double the proteosome activity using trypsin-like Boc-LRR-AMC fluorogenic peptide as substrate. As to conditions: filed as activator. Summed up: as §2
For assay [9] the target is unchanged. The assay is described as follows: Activation of human 20S proteosome assessed as increase in 7-amino-4-methylcoumarin release at 3 uM using mixture of chymotrypsin-like Suc-LLVY-AMC, trypsin-like Boc-LRR-AMC and caspase-like Z-LLE-AM fluorogenic peptides as substrates preincubated for 15 mins followed by substrate mixture addition and measured for 1 hr by fluorescence assay relative to control. As to conditions: filed as activator, time 75.0 min. The method, boiled down:
as §1

Assay [10] shares this target. The assay is described as follows: Activation of human 20S proteosome assessed as fold increase in proteosome activity at 2.3 uM using mixture of chymotrypsin-like Suc-LLVY-AMC, trypsin-like Boc-LRR-AMC and caspase-like Z-LLE-AM fluorogenic peptides as substrates by fluorescence assay relative to control. As to conditions: filed as activator.
For assay [11] the target is unchanged. The experiment in a line: Activation of human 20S proteosome assessed as fold increase in proteosome activity at 1.7 uM using trypsin-like Boc-LRR-AMC fluorogenic peptide as substrate by fluorescence assay relative to control. As to conditions: filed as activator.
The target is the same in assay [12]. The assay is described as follows: Activation of human 20S proteosome assessed as fold increase in proteosome activity at 10.5 uM using chymotrypsin-like Suc-LLVY-AMC fluorogenic peptide as substrate by fluorescence assay relative to control. Particulars: filed as activator.
Assay [13] shares this target. The assay is described as follows: Induction of human 20S proteosome mediated human alpha-synuclein degradation. As to conditions: filed as activator, dose 0.5-10 µM. The method, boiled down:
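Compound pre-incubated with purified human 20S proteasome. Pure human α-synuclein then added and the mix incubated 4 h. Digests resolved and silver stained. α-Synuclein bands quantified using 20S proteasome subunits as loading control, n=3.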

For assay [14] the target is unchanged. The experiment in a line: Activation of human 20S proteosome assessed as fold increase in proteosome activity at 1.3 uM using mixture of chymotrypsin-like Suc-LLVY-AMC, trypsin-like Boc-LRR-AMC and caspase-like Z-LLE-AM fluorogenic peptides as substrates by fluorescence assay relative to control. As to conditions: filed as activator.
Assay [15] has the same target. The experiment in a line: Activation of human 20S proteosome assessed as fold increase in proteosome activity at 2.8 uM using caspase-like Z-LLE-AM fluorogenic peptide as substrate by fluorescence assay relative to control. Particulars: filed as activator.
Assay [16] has the same target. The experiment in a line: Activation of human 20S proteosome assessed as fold increase in proteosome activity at 5 uM using trypsin-like Boc-LRR-AMC fluorogenic peptide as substrate by fluorescence assay relative to control. Particulars: filed as activator.
The target is the same in assay [17]. The assay is described as follows: Activation of human 20S proteosome assessed as fold increase in proteosome activity at 12.9 uM using chymotrypsin-like Suc-LLVY-AMC fluorogenic peptide as substrate by fluorescence assay relative to control. As to conditions: filed as activator.
Assay [18] shares this target. The assay is described as follows: Activation of human 20S proteosome assessed as fold increase in proteosome activity at 2 uM using mixture of chymotrypsin-like Suc-LLVY-AMC, trypsin-like Boc-LRR-AMC and caspase-like Z-LLE-AM fluorogenic peptides as substrates by fluorescence assay relative to control. Particulars: filed as activator.
Assay [19] shares this target. The experiment in a line: Activation of human 20S proteosome assessed as fold increase in proteosome activity at 5.6 uM using caspase-like Z-LLE-AM fluorogenic peptide as substrate by fluorescence assay relative to control. As to conditions: filed as activator.

As to `Cc1ccc2c(c1)N=C(c1ccccc1)N(Cc1ccccc1)C2c1ccccc1` (configuration not stated), the fold change (FC) in [1] was 8.1.

With `COc1ccc2c(c1)N=C(c1ccccc1)N(CC1CCCCC1)C2c1ccccc1` (configuration not stated), the fold change (FC) in [1] was found to be 8.2.

In the case of `COc1ccc2c(c1)N=C(c1ccccc1)N(CC1CCOCC1)C2c1ccccc1` (configuration not stated), in assay [1], the fold change (FC) is 1.6.

`c1ccc(CN2C(c3ccccc3)=Nc3ccccc3C2c2ccccc2)cc1` (configuration not stated): in [1], the fold change (FC) was determined as 4.

As to `COc1ccc2c(c1)N=C(c1ccccc1)N(CC#N)C2c1ccccc1` (configuration not stated), the fold change (FC) in assay [1] was 2.7.

Turning to `COc1ccc2c(c1)N=C(c1ccccc1)N(Cc1ccccn1)C2c1ccccc1` (configuration not stated), the fold change (FC) in assay [1] was 2.

On to `COc1ccc2c(c1)N=C(C1CC1)N(Cc1ccccc1)C2c1ccccc1` (configuration not stated), for which the fold change (FC) in assay [1] stood at 2.7.

On to `COc1ccc2c(c1)N=C(c1ccccc1)N(CC1CCN(C)CC1)C2c1ccccc1` (configuration not stated), for which the fold change (FC) in assay [1] worked out at 1.2.

As to `CCCCCc1ccc2c(c1)N=C(c1ccccc1)N(Cc1ccccc1)C2c1ccccc1` (configuration not stated), in assay [1], the fold change (FC) was found to be 2.8.

With `CCCCCCN1C(c2ccccc2)=Nc2cc(OC)ccc2C1c1ccccc1` (configuration not stated), in assay [1], the fold change (FC) came out at 1.6.

Regarding `COc1ccc2c(c1)N=C(c1ccccc1)N(c1ccccc1)C2c1ccccc1` (configuration not stated), the fold change (FC) in [2] was determined as 15.3; in assay [3] it was 15; in assay [1] it was 9.5; in assay [5] it was 6.7; in [10] it was 11.1. Besides, the AC200 turned out to be 2.3 µM in assay [4], 5.8 µM in assay [6], 8.1 µM in assay [7] and 2.5 µM in [8]. In assay [9], the Activity was more than 200%.

Take `C=CCN1C(c2ccccc2)=Nc2cc(OC)ccc2C1c1ccccc1` (configuration not stated): in assay [1], the fold change (FC) came to 2.3.

As for `COc1ccc2c(c1)N=C(c1ccccc1)N(C1CCN(Cc3ccccc3)CC1)C2c1ccccc1` (configuration not stated), the fold change (FC) in assay [11] was found to be 8.7; in assay [1], 7; in assay [12] it was 3.8; in assay [14] it was 5.5; in assay [15], 10.6. The AC200 in assay [4] came to 1.3 µM; in assay [6], 2.8 µM; in assay [7] it was 10.5 µM; in assay [8] it was 1.7 µM. In addition, the Activity in [9] is more than 200%; in assay [13] it was “Dose-dependent effect”.

`COc1ccc2c(c1)N=C(c1ccccc1)N(C1CCCCC1)C2c1ccccc1` (configuration not stated): in assay [1], the fold change (FC) is 6.7.

Regarding `COc1ccc2c(c1)N=C(c1ccccc1)N(c1cccc3cccnc13)C2c1ccccc1` (configuration not stated), the fold change (FC) in assay [1] came out at 5.3.

For `COc1ccc2c(c1)N=C(c1ccccc1)N(Cc1ccccc1)C2c1ccccc1` (configuration not stated), the fold change (FC) in [16] is 11.7; in assay [17], 5.6; in assay [1], 7.9; in [18], 10.1; in [19], 13.4. Moreover, the AC200 in [4] was 2 µM; in assay [6] it was 5.6 µM; in assay [7] it was 12.9 µM; in assay [8], 5 µM. Further, the Activity in assay [9] was more than 200%.

Turning to `COc1ccc2c(c1)N=C(c1ccccc1)N(c1ccccn1)C2c1ccccc1` (configuration not stated), in assay [1], the fold change (FC) was determined as 6.9.

Take `CCCCCC1=Nc2cc(OC)ccc2C(c2ccccc2)N1Cc1ccccc1` (configuration not stated): the fold change (FC) in [1] was determined as 2.8.

For the molecule `COc1ccc2c(c1)N=C(c1ccccc1)N(c1cccnc1)C2c1ccccc1` (configuration not stated), the fold change (FC) in assay [1] turned out to be 5.9.

With `COc1ccc2c(c1)N=C(C)N(Cc1ccccc1)C2c1ccccc1` (configuration not stated), the fold change (FC) in assay [1] came out at 1.8.

`COc1ccc2c(c1)N=C(C(C)C)N(Cc1ccccc1)C2c1ccccc1` (configuration not stated): the fold change (FC) in [1] worked out at 2.3.

Turning to `COc1ccc2c(c1)N=C(c1ccccc1)N(CCc1ccccn1)C2c1ccccc1` (configuration not stated), in assay [1], the fold change (FC) was found to be 2.8.

In the case of `COc1ccc2c(c1)N=C(C1CCCCC1)N(Cc1ccccc1)C2c1ccccc1` (configuration not stated), in [1], the fold change (FC) amounted to 6.5.

With `COc1ccc2c(c1)N=C(c1ccccc1)N(C1CCN(C)CC1)C2c1ccccc1` (configuration not stated), the fold change (FC) in assay [1] is 1.
